Experimental findings from ChEMBL document CHEMBL2029264, “Indole-based fibrates as potential hypolipidemic and antiobesity agents” (J Med Chem, 2012) are described below.

Each structure is given as a SMILES string.

What all share (format): functional
In experiment [1] the test system is Rattus norvegicus. Kind of experiment: Antihyperlipidemic activity in Triton WR-1339-induced hyperlipidemic rat assessed as decrease in plasma phospholipid level at 100 mg/kg, po relative to control. On the set-up: scale not given: the % may be the effect or the level left. In outline: (§1)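 Triton WR-1339 given to rats to induce hyperlipidemia; oral dosing. Plasma TC, PL, TG in mg/dL; PHLA as […]/h/mL plasma. Mean ± SD of six rats; Triton group compared with control, Triton plus dosed group compared with Triton group.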

Experiment [2] concerns Rattus norvegicus. Kind of experiment: Antihyperlipidemic activity in Triton WR-1339-induced hyperlipidemic rat assessed as decrease in plasma triglyceride level at 100 mg/kg, po relative to control. Further details: scale not given: the % may be the effect or the level left. In outline:
as §1

Experiment [3] deals with Rattus norvegicus. Kind of experiment: Antihyperlipidemic activity in Triton WR-1339-induced hyperlipidemic rat assessed as decrease in plasma total cholesterol level at 100 mg/kg, po relative to control. On the set-up: scale not given: the % may be the effect or the level left. In outline: as §1
In experiment [4] the test system is Rattus norvegicus. Kind of experiment: Antihyperlipidemic activity in Triton WR-1339-induced hyperlipidemic rat assessed as increase in PHLA enzyme level at 100 mg/kg, po. In outline:
as §1

Experiment [5] has as its system Rattus norvegicus. Kind of experiment: Antihyperlipidemic activity in Triton WR-1339-induced hyperlipidemic rat assessed as increase in LCAT enzyme level at 100 mg/kg, po. The method, boiled down: as §1
The test system of experiment [6] is Rattus norvegicus. Kind of experiment: Antihyperlipidemic activity in HFD-induced hyperlipidemic Charles Foster rat assessed as increase in plasma HDL-phospholipid level at 100 mg/kg, po administered for 4 weeks relative to control. The method, boiled down: (§2)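 After 4 weeks high-fat feeding plus 4 weeks daily dosing, overnight fast, retro-orbital blood into EDTA tubes. Serum split into VLDL, LDL and HDL by polyanionic precipitation; each fraction assayed for TC, PL, TG and apoprotein (mg/dL plasma). Pooled data from 6 rats/group, mean ± SD, dosed groups compared with high-fat group.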

For experiment [7], the system named is Rattus norvegicus. Kind of experiment: Antihyperlipidemic activity in HFD-induced hyperlipidemic Charles Foster rat assessed as decrease in serum triglyceride level at 100 mg/kg, po administered for 4 weeks relative to control. On the set-up: scale not given: the % may be the effect or the level left. In outline:
(§3)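 Male Charles Foster rats (200−225 g): high-fat diet 4 weeks, then diet plus daily dosing 4 weeks. Overnight fast, retro-orbital blood in EDTA (3 mg/mL blood), centrifuged to serum. TC, PL, TG in mg/dL; LCAT as nmol cholesterol released/h/L plasma. Mean ± SD; dosed groups compared with high-fat group, P by significance levels.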

The subject of experiment [8] is Rattus norvegicus. Kind of experiment: Antihyperlipidemic activity in HFD-induced hyperlipidemic Charles Foster rat assessed as decrease in liver phospholipid level at 100 mg/kg, po administered for 4 weeks relative to control. Further details: scale not given: the % may be the effect or the level left. In outline:
(§4)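 Adult male Charles Foster rats (200−225 g), high-fat diet 4 weeks, then diet plus daily dosing 4 more weeks; overnight fast, sacrifice, liver washed in cold 0.15 M KCl and held at 4 °C. Lipids extracted from liver homogenate in CHCl3/CH3OH (2:1 v/v), TC, PL and TG read in mg/g; pooled data from 6 rats/group, mean ± SD.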

For experiment [9], the system named is Rattus norvegicus. Kind of experiment: Antihyperlipidemic activity in HFD-induced hyperlipidemic Charles Foster rat assessed as increase in cholic acid excretion in feces at 100 mg/kg/day, po administered for 4 weeks measured after 30 days relative to control. The method, boiled down:
(§5)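 Rats fed high-fat diet 4 weeks, then diet plus daily dosing 4 weeks. Cholic and deoxycholic acid excreted in feces measured; dosed groups compared with high-fat group, control compared with high-fat group.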

The subject of experiment [10] is Rattus norvegicus. The experiment can be described thus: Antihyperlipidemic activity in HFD-induced hyperlipidemic Charles Foster rat assessed as increase in [I125]-LDL catabolism in plasma membrane of liver at 100 mg/kg/day, po administered for 4 weeks. The method, boiled down: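 Rats on 8 weeks total of high-fat diet, dosed daily for the last 4 weeks, then sacrificed. Human serum LDL radiolabeled with I125; specific binding to liver plasma membrane preparation measured as receptor-mediated LDL catabolism. Mean ± SD, n = 6.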

The subject of experiment [11] is Rattus norvegicus. The experiment can be described thus: Antihyperlipidemic activity in HFD-induced hyperlipidemic Charles Foster rat assessed as decrease in serum total cholesterol level at 100 mg/kg, po administered for 4 weeks relative to control. On the set-up: scale not given: the % may be the effect or the level left. The method, boiled down:
as §3

Experiment [12] relates to Rattus norvegicus. The experiment can be described thus: Antihyperlipidemic activity in HFD-induced hyperlipidemic Charles Foster rat assessed as increase in plasma HDL-total cholesterol level at 100 mg/kg, po administered for 4 weeks relative to control. In outline: as §2
Experiment [13] has as its system Rattus norvegicus. The experiment can be described thus: Antihyperlipidemic activity in HFD-induced hyperlipidemic Charles Foster rat assessed as increase in plasma HDL-triglyceride level at 100 mg/kg, po administered for 4 weeks relative to control. The method, boiled down: as §2
Experiment [14] has as its system Rattus norvegicus. Kind of experiment: Antihyperlipidemic activity in HFD-induced hyperlipidemic Charles Foster rat assessed as decrease in liver triglyceride level at 100 mg/kg, po administered for 4 weeks relative to control. Further details: scale not given: the % may be the effect or the level left. In outline:
as §4

In experiment [15] the test system is Rattus norvegicus. Kind of experiment: Antihyperlipidemic activity in HFD-induced hyperlipidemic Charles Foster rat assessed as decrease in plasma LDL-phospholipid level at 100 mg/kg, po administered for 4 weeks relative to control. Further details: scale not given: the % may be the effect or the level left. In outline: as §2
For experiment [16], the system named is Rattus norvegicus. Kind of experiment: Antihyperlipidemic activity in HFD-induced hyperlipidemic Charles Foster rat assessed as decrease in plasma VLDL-total cholesterol level at 100 mg/kg, po administered for 4 weeks relative to control. On the set-up: scale not given: the % may be the effect or the level left. In outline:
as §2

Experiment [17] relates to Rattus norvegicus. Kind of experiment: Antihyperlipidemic activity in HFD-induced hyperlipidemic Charles Foster rat assessed as decrease in liver total cholesterol level at 100 mg/kg, po administered for 4 weeks relative to control. Further details: scale not given: the % may be the effect or the level left. In outline:
as §4

The subject of experiment [18] is Rattus norvegicus. Kind of experiment: Antihyperlipidemic activity in HFD-induced hyperlipidemic Charles Foster rat assessed as reactivation of LPL activity at 100 mg/kg, po administered for 4 weeks relative to control. The method, boiled down: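 Male Charles Foster rats fed high-fat diet 4 weeks, then diet plus daily dosing 4 weeks. Liver homogenized (10% w/v) in cold 100 mM phosphate buffer pH 7.2; total lipolytic LPL activity read as nmol free fatty acid formed/h/mg protein; pooled data from 6 rats/group, mean ± SD.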

Experiment [19] deals with Rattus norvegicus. The experiment can be described thus: Antihyperlipidemic activity in HFD-induced hyperlipidemic Charles Foster rat assessed as increase in plasma HDL-apoprotein level at 100 mg/kg, po administered for 4 weeks relative to control. The method, boiled down: as §2
The subject of experiment [20] is Rattus norvegicus. Kind of experiment: Antihyperlipidemic activity in HFD-induced hyperlipidemic Charles Foster rat assessed as increase in deoxycholic acid excretion in feces at 100 mg/kg/day, po administered for 4 weeks measured after 30 days relative to control. The method, boiled down:
as §5

In experiment [21] the test system is Rattus norvegicus. Kind of experiment: Antihyperlipidemic activity in HFD-induced hyperlipidemic Charles Foster rat assessed as decrease in plasma LDL-apoprotein level at 100 mg/kg, po administered for 4 weeks relative to control. On the set-up: scale not given: the % may be the effect or the level left. The method, boiled down: as §2
The test system of experiment [22] is Rattus norvegicus. The experiment can be described thus: Antihyperlipidemic activity in HFD-induced hyperlipidemic Charles Foster rat assessed as decrease in plasma VLDL-phospholipid level at 100 mg/kg, po administered for 4 weeks relative to control. Further details: scale not given: the % may be the effect or the level left. The method, boiled down:
as §2

Experiment [23] has as its system Rattus norvegicus. Kind of experiment: Antihyperlipidemic activity in HFD-induced hyperlipidemic Charles Foster rat assessed as decrease in plasma LDL-total cholesterol level at 100 mg/kg, po administered for 4 weeks relative to control. Further details: scale not given: the % may be the effect or the level left. In outline: as §2
For experiment [24], the system named is Rattus norvegicus. The experiment can be described thus: Antihyperlipidemic activity in HFD-induced hyperlipidemic Charles Foster rat assessed as increase in serum LCAT enzyme level at 100 mg/kg, po administered for 4 weeks relative to control. The method, boiled down: as §3
Experiment [25] has as its system Rattus norvegicus. The experiment can be described thus: Antihyperlipidemic activity in HFD-induced hyperlipidemic Charles Foster rat assessed as decrease in plasma LDL-triglyceride level at 100 mg/kg, po administered for 4 weeks relative to control. Further details: scale not given: the % may be the effect or the level left. In outline:
as §2

For experiment [26], the system named is Rattus norvegicus. Kind of experiment: Antihyperlipidemic activity in HFD-induced hyperlipidemic Charles Foster rat assessed as decrease in plasma VLDL-triglyceride level at 100 mg/kg, po administered for 4 weeks relative to control. Further details: scale not given: the % may be the effect or the level left. In outline: as §2
The test system of experiment [27] is Rattus norvegicus. Kind of experiment: Antihyperlipidemic activity in HFD-induced hyperlipidemic Charles Foster rat assessed as decrease in plasma VLDL-apoprotein level at 100 mg/kg, po administered for 4 weeks relative to control. On the set-up: scale not given: the % may be the effect or the level left. The method, boiled down: as §2
The subject of experiment [28] is Rattus norvegicus. The experiment can be described thus: Antihyperlipidemic activity in HFD-induced hyperlipidemic Charles Foster rat assessed as decrease in serum phospholipid level at 100 mg/kg, po administered for 4 weeks relative to control. Further details: scale not given: the % may be the effect or the level left. The method, boiled down: as §3

Consider `CCOC(=O)C(C)Oc1ccc(C(c2c(C)n(C)c3ccccc23)c2c(C)n(C)c3ccccc23)cc1` (stereo not drawn), for which the Activity in the experiment with Rattus norvegicus [1] was found to be 10%; with Rattus norvegicus [2] it was 6%; in the experiment with Rattus norvegicus [3] it was 10%.
Take `CCOC(=O)C(C)Oc1ccc(C(c2cn(C)c3ccccc23)c2cn(C)c3ccccc23)cc1` (stereo not drawn): the Activity was 6% with Rattus norvegicus [1], 8% in the experiment with Rattus norvegicus [2] and 10% in the experiment on Rattus norvegicus [3].
In the case of `Cc1ccc(C)c(OCCCC(C)(C)C(=O)O)c1` [GEMFIBROZIL], the percent increase with Rattus norvegicus [4] worked out at 27%. Also, the Activity is 27 nmol/h/mL in the experiment on Rattus norvegicus [5], 35% in the experiment with Rattus norvegicus [1], 35% in the experiment with Rattus norvegicus [2] and 33% in the experiment on Rattus norvegicus [3].
In the case of `CCOC(=O)C(C)Oc1ccc(C(c2c(C)[nH]c3ccccc23)c2c(C)[nH]c3ccccc23)cc1` (stereo not drawn), the Activity in the experiment with Rattus norvegicus [1] was 5%; in the experiment on Rattus norvegicus [2] it was 8%; with Rattus norvegicus [3] it was 9%.
As to `CCOC(=O)COc1ccc(C(c2c[nH]c3ccccc23)c2c[nH]c3ccccc23)cc1`, the figures for the Activity with Rattus norvegicus [1], with Rattus norvegicus [2] and with Rattus norvegicus [3] were 25%, 10% and 12%, respectively.
With `CCOC(=O)C(C)(C)Oc1ccc(C(c2cn(CC)c3ccccc23)c2cn(CC)c3ccccc23)cc1`, the Activity in the experiment with Rattus norvegicus [1] is 9%; in the experiment on Rattus norvegicus [2], 9%; with Rattus norvegicus [3], 11%.
Consider `CCOC(=O)COc1ccc(C(c2cn(C)c3ccccc23)c2cn(C)c3ccccc23)cc1`, for which the Activity in the experiment with Rattus norvegicus [1] stood at 12%; in the experiment on Rattus norvegicus [2] it was 9%; in the experiment on Rattus norvegicus [3], 10%.
For `CC(C)OC(=O)C(C)(C)Oc1ccc(C(=O)c2ccc(Cl)cc2)cc1` [FENOFIBRATE], the Activity with Rattus norvegicus [6] amounted to 15%; with Rattus norvegicus [7], 33%; in the experiment on Rattus norvegicus [8], 33%; in the experiment on Rattus norvegicus [9] it was 31%; with Rattus norvegicus [10], 30%; in the experiment on Rattus norvegicus [11] it was 36%. Also, the Activity amounted to 16% in the experiment with Rattus norvegicus [12]; 16% with Rattus norvegicus [13]; 34% with Rattus norvegicus [14]; 28% with Rattus norvegicus [15]; 28% with Rattus norvegicus [16]; 37% in the experiment with Rattus norvegicus [17]. Moreover, the Activity is given as 26% in the experiment with Rattus norvegicus [18]; 17% in the experiment with Rattus norvegicus [19]; 33% in the experiment with Rattus norvegicus [20]; 28% in the experiment with Rattus norvegicus [21]; 24% in the experiment with Rattus norvegicus [22]; 28% in the experiment with Rattus norvegicus [23]. For the same molecule, the Activity in the experiment with Rattus norvegicus [24] was found to be 34%; with Rattus norvegicus [25], 27%; with Rattus norvegicus [26], 30%; in the experiment with Rattus norvegicus [27], 35%; with Rattus norvegicus [28], 34%.
In the case of `CCOC(=O)C(C)(C)Oc1ccc(C(c2c[nH]c3ccccc23)c2c[nH]c3ccccc23)cc1`, the Activity with Rattus norvegicus [1] is 9%; with Rattus norvegicus [2] it was 6%; in the experiment on Rattus norvegicus [3] it was 9%.
For `CCOC(=O)COc1ccc(C(c2cn(CC)c3ccccc23)c2cn(CC)c3ccccc23)cc1`, the Activity came to 6% in the experiment on Rattus norvegicus [1], 10% in the experiment with Rattus norvegicus [2] and 12% with Rattus norvegicus [3].
As to `CCOC(=O)CCCOc1ccc(C(c2c[nH]c3ccccc23)c2c[nH]c3ccccc23)cc1`, the Activity with Rattus norvegicus [1] worked out at 15%; in the experiment with Rattus norvegicus [2] it was 12%; with Rattus norvegicus [3], 12%.
For `CCOC(=O)C(C)(C)Oc1ccc(C(c2cn(C)c3ccccc23)c2cn(C)c3ccccc23)cc1`, the results for the Activity with Rattus norvegicus [1], in the experiment on Rattus norvegicus [2] and with Rattus norvegicus [3] were 9%, 5% and 10%, respectively.
